Results on one compound are retold here after ChEMBL document CHEMBL1151932, “Antiviral effect of ribonuclease conjugated oligodeoxynucleotides targeting the IRES RNA of the hepatitis C virus” (Bioorg Med Chem Lett, 2009).

The source made the active and inactive calls. The rule behind the calls is not given here.

Series [1] relates to Internal ribosome entry site (IRES). Kind of series: Inhibition of HCV IRES RNA fragment-mediated translation in human Huh7.5.1 cells treated through microporation 17 hrs prior to infection for 4 hrs measured after 20 hrs by reticulocyte based translation assay. In kind it is cell-based. To be noted: Hepacivirus hominis; Huh-7.
Series [2] concerns Hepatitis C virus. Kind of series: Antiviral activity against HCV infected in human Huh7.5.1 cells at 100 nM treated through lipofection after 17 hrs of infection by luciferase assay. In kind it is functional, organism-based. The conditions noted are these: Hepacivirus hominis, Huh-7. In short, it runs like this: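 Huh7.5.1 cells were infected with reporter HCVcc (FL-J6/JFH-5/C19Rluc2AUbi construct) without trypsinization. After 17 h, cells were transfected with oligodeoxynucleotide using a lipid reagent (10–1000 nM tested). Replication signal was normalized to cell number by WST-1 and expressed as % of a scrambled-sequence non-specific ODN control. Triplicate.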

The subject of series [3] is Hepatitis C virus. In words: Antiviral activity against HCV infected in human Huh7.5.1 cells at 1000 nM treated through lipofection after 17 hrs of infection by luciferase assay. In kind it is functional, Hepacivirus hominis, Huh-7. In outline:
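Huh7.5.1 cells first infected with HCVcc; after 17 h, ODNs transfected by lipid reagent at 10–1000 nM. Triplicate runs; signal normalised to cell number by WST-1 and expressed as percent of non-specific scrambled ODN control.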

Series [4] deals with Hepatitis C virus. In words: Antiviral activity against HCV in cell-free system at 100 nM. Type of series: functional. The conditions noted are these: Hepacivirus hominis.
In series [5] the test system is Hepatitis C virus. In words: Cytotoxicity against HCV infected in human Huh7.5.1 cells treated through microporation for 17 hrs prior to 4 hr infection period measured after 20 hrs postinfection by luciferase assay. Type of series: organism-based. To be noted: hepacivirus hominis, huh-7, 20 h.
The subject of series [6] is Internal ribosome entry site (IRES). In words: Inhibition of HCV IRES RNA fragment-mediated translation in human Huh7.5.1 cells treated through microporation 17 hrs prior to infection for 4 hrs measured after 20 hrs by luciferase reporter gene assay. Type of series: cell-based. To be noted: Hepacivirus hominis; Huh-7. (In general: Reporter assays use an easily measured gene product as a stand-in for the process of interest.)

On to `Cc1cn([C@@H]2O[C@H](COP(=O)(O)O[C@H]3[C@@H](O)[C@H](n4ccc(N)nc4=O)O[C@@H]3COP(=O)(O)O[C@H]3C(O)[C@H](n4cnc5c(N)ncnc54)O[C@@H]3COP(=O)(O)O[C@H]3[C@@H](O)[C@H](n4ccc(N)nc4=O)O[C@@H]3COP(=O)(O)O[C@H]3[C@@H](O)[C@H](n4cnc5c(N)ncnc54)O[C@@H]3COP(=O)(O)O[C@H]3[C@@H](O)[C@H](n4cnc5c(N)ncnc54)O[C@@H]3COP(=O)(O)O[C@H]3[C@@H](O)[C@H](n4ccc(N)nc4=O)O[C@@H]3COP(=O)(O)O[C@H]3[C@@H](O)[C@H](n4ccc(N)nc4=O)O[C@@H]3COP(=O)(O)O[C@H]3C[C@H](n4ccc(N)nc4=O)O[C@@H]3COP(=O)(O)OCCCNC(=O)C(CCCc3c[nH]cn3)CCCc3c[nH]cn3)[C@@H](OP(=O)(O)OC[C@H]3O[C@@H](n4cnc5c(N)ncnc54)[C@H](O)[C@@H]3OP(=O)(O)OC[C@H]3O[C@@H](n4ccc(N)nc4=O)C(O)[C@@H]3OP(=O)(O)OC[C@H]3O[C@@H](n4cc(C)c(=O)[nH]c4=O)[C@H](O)[C@@H]3OP(=O)(O)OC[C@H]3O[C@@H](n4ccc(N)nc4=O)[C@H](O)[C@@H]3OP(=O)(O)OC[C@H]3O[C@@H](n4cnc5c(=O)[nH]c(N)nc54)[C@H](O)[C@@H]3OP(=O)(O)OC[C@H]3O[C@@H](n4cnc5c(=O)[nH]c(N)nc54)[C@H](O)[C@@H]3OP(=O)(O)OC[C@H]3O[C@@H](n4cnc(N)cc4=O)[C@H](O)[C@@H]3OP(=O)(O)O)[C@H]2O)c(=O)[nH]c1=O` (stereo partly specified), for which the result (in series [1]; with Hepatitis C virus [2]; in series [6]) was Active. Also, the Activity was 50% with Hepatitis C virus [3] and “Non-toxic” in the series with Hepatitis C virus [5]. Further, the outcome in the series with Hepatitis C virus [4] was inactive.
